31 compounds from ChEMBL document CHEMBL3286111, “Tryptophan hydroxylase 1 (Tph-1)-targeted bone anabolic agents for osteoporosis” (J Med Chem, 2014) can be followed below.

The series can be described thus: Cytotoxicity against rat RBL2H3 cells by MTT assay. Details: concentration or dose not given beside the values. Particulars: rbl-2h3. The format is cell-based. The method, boiled down:
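RBL2H3 cells (α-MEM) or PC12 cells (D-MEM), both with 10% FBS, treated at a single dose in 0.1% DMSO; 0.1% DMSO control; 37 °C, 5% CO2. MTT (5 mg/mL) added 4 h before the end, then SDS/DMF lysis buffer (pH 7.2) for 6 h; absorbance read at 570 nm. Cytotoxicity % calculated from background-corrected OD versus control.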
In turn, `C[C@H]1[C@H](C)CC[C@]2(C(=O)O)CC[C@]3(C)C(=CC[C@@H]4[C@@]5(C)Cc6c([nH]c7ccc(Cl)cc67)C(C)(C)[C@@H]5CC[C@]43C)[C@H]12` returned an Activity of 2.9%.

`C[C@H]1[C@H](C)CC[C@]2(C(=O)NCCC3CCN(Cc4ccccc4)CC3)CC[C@]3(C)C(=CC[C@@H]4[C@@]5(C)Cc6nc7ccccc7nc6C(C)(C)[C@@H]5CC[C@]43C)[C@H]12`: the Activity is reported as 59.5%.

`CCOC(=O)CNC(=O)[C@]12CC[C@@H](C)[C@H](C)[C@H]1C1=CC[C@@H]3[C@@]4(C)Cc5cnn(-c6ccc(F)cc6)c5C(C)(C)[C@@H]4CC[C@@]3(C)[C@]1(C)CC2`: the Activity was determined as 15.8%.

Take `CCOC(=O)CNC(=O)[C@]12CC[C@@H](C)[C@H](C)[C@H]1C1=CC[C@@H]3[C@@]4(C)CCC(=O)C(C)(C)[C@@H]4CC[C@@]3(C)[C@]1(C)CC2`: the Activity was determined as 1.7%.

For the compound `C[C@H]1[C@H](C)CC[C@]2(C(=O)O)CC[C@]3(C)C(=CC[C@@H]4[C@@]5(C)Cc6c([nH]c7ccc(Br)cc67)C(C)(C)[C@@H]5CC[C@]43C)[C@H]12`, the Activity amounted to 3.7%.

Compound `C[C@H]1[C@H](C)CC[C@]2(C(=O)O)CC[C@]3(C)C(=CC[C@@H]4[C@@]5(C)Cc6cnn(-c7ccc(F)cc7)c6C(C)(C)[C@@H]5CC[C@]43C)[C@H]12` registered an Activity of 1.5%.

In the case of `C[C@H]1[C@H](C)CC[C@]2(C(=O)O)CC[C@]3(C)C(=CC[C@@H]4[C@@]5(C)Cc6cnoc6C(C)(C)[C@@H]5CC[C@]43C)[C@H]12`, the Activity came out at 2.1%.

Consider `C[C@H]1[C@H](C)CC[C@]2(C(=O)O)CC[C@]3(C)C(=CC[C@@H]4[C@@]5(C)Cc6cn[nH]c6C(C)(C)[C@@H]5CC[C@]43C)[C@H]12`, for which the Activity was determined as 0.1%.

Compound `COC(=O)C(CC(C)C)NC(=O)[C@]12CC[C@@H](C)[C@H](C)[C@H]1C1=CC[C@@H]3[C@@]4(C)CC[C@H](OC(C)=O)C(C)(C)[C@@H]4CC[C@@]3(C)[C@]1(C)CC2` (stereo partly specified) yielded an Activity of 6.6%.

As for `CCOC(=O)CNC(=O)[C@]12CC[C@@H](C)[C@H](C)[C@H]1C1=CC[C@@H]3[C@@]4(C)Cc5c([nH]c6ccc(Br)cc56)C(C)(C)[C@@H]4CC[C@@]3(C)[C@]1(C)CC2`, the Activity is reported as 1.7%.

Compound `COC(=O)C(CC(C)C)NC(=O)[C@]12CC[C@@H](C)[C@H](C)[C@H]1C1=CC[C@@H]3[C@@]4(C)Cc5nc6ccccc6nc5C(C)(C)[C@@H]4CC[C@@]3(C)[C@]1(C)CC2` (stereo partly specified) returned an Activity of 0.5%.

The compound `C[C@H]1[C@H](C)CC[C@]2(C(=O)O)CC[C@]3(C)C(=CC[C@@H]4[C@@]5(C)Cc6cnn(-c7ccccc7)c6C(C)(C)[C@@H]5CC[C@]43C)[C@H]12` yielded an Activity of 2.4%.

The compound `CCOC(=O)CNC(=O)[C@]12CC[C@@H](C)[C@H](C)[C@H]1C1=CC[C@@H]3[C@@]4(C)Cc5cnoc5C(C)(C)[C@@H]4CC[C@@]3(C)[C@]1(C)CC2` showed an Activity of 11.1%.

`CCOC(=O)CNC(=O)[C@]12CC[C@@H](C)[C@H](C)[C@H]1C1=CC[C@@H]3[C@@]4(C)Cc5cnn(-c6ccccc6)c5C(C)(C)[C@@H]4CC[C@@]3(C)[C@]1(C)CC2`: the Activity was 1.2%.

For `COC(=O)C(Cc1ccccc1)NC(=O)[C@]12CC[C@@H](C)[C@H](C)[C@H]1C1=CC[C@@H]3[C@@]4(C)Cc5c([nH]c6ccc(Cl)cc56)C(C)(C)[C@@H]4CC[C@@]3(C)[C@]1(C)CC2` (stereo partly specified), the Activity came to 1.6%.

Compound `COC(=O)C(CC(C)C)NC(=O)[C@]12CC[C@@H](C)[C@H](C)[C@H]1C1=CC[C@@H]3[C@@]4(C)Cc5c([nH]c6ccc(Cl)cc56)C(C)(C)[C@@H]4CC[C@@]3(C)[C@]1(C)CC2` (stereo partly specified) showed an Activity of 15%.

For `CCOC(=O)CNC(=O)[C@]12CC[C@@H](C)[C@H](C)[C@H]1C1=CC[C@@H]3[C@@]4(C)Cc5cn[nH]c5C(C)(C)[C@@H]4CC[C@@]3(C)[C@]1(C)CC2`, the Activity is listed as 0.4%.

`COC(=O)C(CC(C)C)NC(=O)[C@]12CC[C@@H](C)[C@H](C)[C@H]1C1=CC[C@@H]3[C@@]4(C)Cc5cncnc5C(C)(C)[C@@H]4CC[C@@]3(C)[C@]1(C)CC2` (stereo partly specified) gave an Activity of 10.3%.

The compound `CC(=O)O[C@H]1CC[C@]2(C)[C@H]3CC=C4[C@@H]5[C@@H](C)[C@H](C)CC[C@]5(C(=O)O)CC[C@@]4(C)[C@]3(C)CC[C@H]2C1(C)C` [O-ACETYLURSOLIC ACID] displayed an Activity of 4.1%.

Take `COC(=O)C(Cc1ccccc1)NC(=O)[C@]12CC[C@@H](C)[C@H](C)[C@H]1C1=CC[C@@H]3[C@@]4(C)Cc5nc6cc(Cl)c(Cl)cc6nc5C(C)(C)[C@@H]4CC[C@@]3(C)[C@]1(C)CC2` (stereo partly specified): the Activity was 7.7%.

As for `COC(=O)C(Cc1ccccc1)NC(=O)[C@]12CC[C@@H](C)[C@H](C)[C@H]1C1=CC[C@@H]3[C@@]4(C)CC[C@H](OC(C)=O)C(C)(C)[C@@H]4CC[C@@]3(C)[C@]1(C)CC2` (stereo partly specified), the Activity amounted to 12.4%.

`COC(=O)C(CC(C)C)NC(=O)[C@]12CC[C@@H](C)[C@H](C)[C@H]1C1=CC[C@@H]3[C@@]4(C)Cc5cnn(-c6ccccc6)c5C(C)(C)[C@@H]4CC[C@@]3(C)[C@]1(C)CC2` (stereo partly specified): the Activity came out at 1.8%.

Compound `C[C@H]1[C@H](C)CC[C@]2(C(=O)O)CC[C@]3(C)C(=CC[C@@H]4[C@@]5(C)Cc6cncnc6C(C)(C)[C@@H]5CC[C@]43C)[C@H]12` yielded an Activity of 4.3%.

`COC(=O)C(Cc1ccccc1)NC(=O)[C@]12CC[C@@H](C)[C@H](C)[C@H]1C1=CC[C@@H]3[C@@]4(C)Cc5cnoc5C(C)(C)[C@@H]4CC[C@@]3(C)[C@]1(C)CC2` (stereo partly specified) yielded an Activity of 0.8%.

In the case of `COC(=O)C(Cc1ccccc1)NC(=O)[C@]12CC[C@@H](C)[C@H](C)[C@H]1C1=CC[C@@H]3[C@@]4(C)Cc5c([nH]c6ccc(Br)cc56)C(C)(C)[C@@H]4CC[C@@]3(C)[C@]1(C)CC2` (stereo partly specified), the Activity is recorded as 16%.

Consider `COC(=O)C(CC(C)C)NC(=O)[C@]12CC[C@@H](C)[C@H](C)[C@H]1C1=CC[C@@H]3[C@@]4(C)Cc5c([nH]c6ccc(Br)cc56)C(C)(C)[C@@H]4CC[C@@]3(C)[C@]1(C)CC2` (stereo partly specified), for which the Activity is listed as 3%.

Consider `COC(=O)C(CC(C)C)NC(=O)[C@]12CC[C@@H](C)[C@H](C)[C@H]1C1=CC[C@@H]3[C@@]4(C)Cc5nc6cc(Cl)c(Cl)cc6nc5C(C)(C)[C@@H]4CC[C@@]3(C)[C@]1(C)CC2` (stereo partly specified), for which the Activity was 0.7%.

As to `CCOC(=O)CNC(=O)[C@]12CC[C@@H](C)[C@H](C)[C@H]1C1=CC[C@@H]3[C@@]4(C)CC[C@H](OC(C)=O)C(C)(C)[C@@H]4CC[C@@]3(C)[C@]1(C)CC2`, the Activity turned out to be 1.6%.

The compound `COC(=O)C(CC(C)C)NC(=O)[C@]12CC[C@@H](C)[C@H](C)[C@H]1C1=CC[C@@H]3[C@@]4(C)Cc5cnoc5C(C)(C)[C@@H]4CC[C@@]3(C)[C@]1(C)CC2` (stereo partly specified) displayed an Activity of 17.7%.

In turn, `COC(=O)C(Cc1ccccc1)NC(=O)[C@]12CC[C@@H](C)[C@H](C)[C@H]1C1=CC[C@@H]3[C@@]4(C)Cc5cnn(-c6ccc(F)cc6)c5C(C)(C)[C@@H]4CC[C@@]3(C)[C@]1(C)CC2` (stereo partly specified) showed an Activity of 2%.

Compound `C[C@H]1[C@H](C)CC[C@]2(C(=O)O)CC[C@]3(C)C(=CC[C@@H]4[C@@]5(C)Cc6nc7ccccc7nc6C(C)(C)[C@@H]5CC[C@]43C)[C@H]12` gave an Activity of 3.5%.
